Test results: ChEMBL document CHEMBL2146365, “Design and synthesis of EGFR dimerization inhibitors and evaluation of their potential in the treatment of psoriasis” (Bioorg Med Chem, 2012)
The source made the active and inactive calls. The rule behind the calls is not given here.

What was measured:
[1] = Growth inhibition of HPV-16 transformed human CCD-1106 cells after 72 hrs by MTT assay; format: functional; conditions: CCD-1106, 72 h
In short: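 Cells were seeded at 10,000 cells/well in keratinocyte serum-free medium with L-glutamine, bovine pituitary extract and EGF, at 37 °C under 5% CO2, and attached overnight. Eight drug concentrations were run with six in-plate replicates, DMSO <1%, for 72 h. MTT (0.5 mg/ml) was added for 2 h, formazan was dissolved in 90% isopropanol/10% DMSO and A590 was read. Growth is expressed relative to the untreated control.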

[2] = tested on: HaCaT; test: Cytotoxicity against human HaCaT cells assessed as LDH release after 6 hrs by CYTOX-96 assay; format: functional; conditions: read-out: LD50 (the source's name)
In short: (§1)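 LDH release was read with the CytoTox 96 kit following the kit protocol after 6 or 24 h drug exposure. Cells were seeded at 10,000/well and attached overnight. Eight concentrations were run with six in-plate replicates; DMSO was <1% in all wells, with medium-only blanks. LD₅₀ is reported as mean ± S.E.M., n = 6. CCD-1106 were grown in supplemented keratinocyte SFM; HaCaT in DMEM/10% FBS.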

[3] = tested on: HaCaT; test: Induction of apoptosis in human HaCaT cells assessed as early phase apoptotic cells at 446 uM after 9 hrs by AnnexinV-FITC/propidium iodide based FACS flow cytometry; format: functional
In short: (§2)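 HaCaT cells at 10^6 cells/ml were attached overnight and exposed to vehicle, 111.6, 223.2 or 446 µM for 9 h. Cells were then trypsinized, washed in ice-cold PBS and stained with Annexin V-FITC/PI. FACScan analysis used FL1/FL2, 10,000 events per sample, scatter gating, and quadrants set with single-stain controls. Runs were in triplicate and results are means of two experiments.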

[4] = molecular target: Epidermal growth factor receptor (Homo sapiens) (UniProt P00533); test: Inhibition of EGFR-mediated ERK1 phosphorylation in HPV-16 transformed human CCD-1106 cells at 116.8 uM after 30 mins by densitometric analysis; format: cell-based
In short: (§3)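 CCD-1106 cells were treated with compound for 30 min at 37 °C, then stimulated with EGF. Lysates were separated by SDS-PAGE, blotted to nitrocellulose and blocked in 3% BSA/NaTT. Blots were probed with p-ERK (E-4) or p-p38 (D-8) antibodies, detected by ECL and quantified by densitometry.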

[5] = tested on: THP-1; test: Growth inhibition of human THP1 cells after 72 hrs by Cell Titer 96 aqueous one solution assay; format: functional
In short: (§4)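 Cells were grown in RPMI with 10% FBS, 2 mM L-glutamine and penicillin/streptomycin. They were seeded at 10,000 cells/well in round-bottom plates and exposed to compounds for 72 h (eight concentrations, six replicates). Cell Titer 96 AQueous One reagent was then added for 3 h at 37 °C and absorbance was read at 492 nm. Values are means, n = 6.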

[6] = Growth inhibition of HPV-16 transformed human CCD-1106 cells after 72 hrs by neutral red uptake assay; format: functional; conditions: CCD-1106, 72 h
In short: (§5)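 Neutral red uptake assay over 72 h. Cells were seeded at 10,000 cells/well and attached overnight, then exposed to eight concentrations with six replicates (DMSO <1%). CCD-1106 were grown in keratinocyte SFM with supplements. HaCaT were grown in DMEM with 10% FBS and 2 mM L-glutamine. NHEK (pooled adult) were grown in keratinocyte growth medium with supplement. Values are means, n = 6, against the untreated control.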

[7] = tested on: HaCaT; test: Cytotoxicity against human HaCaT cells assessed as LDH release after 24 hrs by CYTOX-96 assay; format: functional; conditions: read-out: LD50 (the source's name); in short: as §1
[8] = Growth inhibition of human NHEK cells after 72 hrs by neutral red uptake assay; format: functional; in short: as §5
[9] = tested on: HaCaT; test: Induction of apoptosis in human HaCaT cells assessed as viable cells at 223.2 uM after 9 hrs by AnnexinV-FITC/propidium iodide based FACS flow cytometry; format: functional; conditions: read-out: Activity; in short: as §2
[10] = tested on: HaCaT; test: Induction of apoptosis in human HaCaT cells assessed as viable cells at 446 uM after 9 hrs by AnnexinV-FITC/propidium iodide based FACS flow cytometry; format: functional; conditions: read-out: Activity; in short: as §2
[11] = tested on: HaCaT; test: Induction of apoptosis in human HaCaT cells assessed as viable cells at 111.6 uM after 9 hrs by AnnexinV-FITC/propidium iodide based FACS flow cytometry; format: functional; conditions: read-out: Activity; in short: as §2
[12] = molecular target: Epidermal growth factor receptor (Homo sapiens) (UniProt P00533); test: Inhibition of EGFR-mediated ERK2 phosphorylation in HPV-16 transformed human CCD-1106 cells at 116.8 uM after 30 mins by densitometric analysis; format: cell-based; in short: as §3
[13] = tested on: HaCaT; test: Induction of apoptosis in human HaCaT cells assessed as early phase apoptotic cells at 223.2 uM after 9 hrs by AnnexinV-FITC/propidium iodide based FACS flow cytometry; format: functional; in short: as §2
[14] = tested on: HaCaT; test: Induction of apoptosis in human HaCaT cells assessed as activation of caspase 3/7 at 56 to 446 uM after 12 hrs; format: functional, cell-based
In short: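 HaCaT cells were seeded at 10,000 cells/0.2 ml/well, attached overnight and exposed to compound (56–446 µM) for 12 h. Caspase-3/7 activity was measured with the Apo-ONE homogeneous kit, fluorescence 499/521 nm, in triplicate, with medium-only background wells. MTT viability was run in parallel. Results are means of two experiments, t-test against control.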

[15] = Cytotoxicity against HPV-16 transformed human CCD-1106 cells assessed as cell viability after 6 hrs by MTT assay; format: functional; conditions: CCD-1106, 6 h, read-out: LD50 (the source's name)
In short: (§6)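 Cells were plated at 10,000/well, attached overnight, and exposed 6 or 24 h to eight drug concentrations with six in-plate replicates (DMSO <1%). MTT (0.5 mg/ml in PBS) was added for 2 h at 37 °C, then dissolved in 90% isopropanol/10% DMSO, and A590 was read. Values were corrected against untreated controls. LD₅₀ is reported as mean ± S.E.M., n = 3.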

[16] = tested on: HaCaT; test: Induction of apoptosis in human HaCaT cells after 12 hrs by electron microscopy; format: functional, cell-based
[17] = tested on: HaCaT; test: Induction of apoptosis in human HaCaT cells assessed as early phase apoptotic cells at 111.6 uM after 9 hrs by AnnexinV-FITC/propidium iodide based FACS flow cytometry; format: functional; in short: as §2
[18] = Cytotoxicity against HPV-16 transformed human CCD-1106 cells assessed as LDH release after 6 hrs by CYTOX-96 assay; format: functional; conditions: CCD-1106, 6 h, read-out: LD50 (the source's name); in short: as §1
[19] = tested on: HaCaT; test: Cytotoxicity against human HaCaT cells assessed as cell viability after 24 hrs by MTT assay; format: functional; conditions: read-out: LD50 (the source's name); in short: as §6
[20] = tested on: HaCaT; test: Induction of apoptosis in human HaCaT cells assessed as late phase apoptotic/necrotic cells at 111.6 uM after 9 hrs by AnnexinV-FITC/propidium iodide based FACS flow cytometry; format: functional; in short: as §2
[21] = Antioxidant activity in bovine brain assessed as inhibition of iron-ascorbate-induced lipid peroxidation by thiobarbituric acid test; format: functional, tissue-based, Bos taurus
In short: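 Hit compounds were tested for inhibition of lipid peroxidation by the thiobarbituric acid (TBA) assay. Propyl gallate served as the standardizing positive control, tested at 100 µM.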

[22] = tested on: HaCaT; test: Cytotoxicity against human HaCaT cells assessed as cell viability after 6 hrs by MTT assay; format: functional; conditions: read-out: LD50 (the source's name); in short: as §6
[23] = tested on: U-937; test: Growth inhibition of human U937 cells after 72 hrs by Cell Titer 96 aqueous one solution assay; format: functional; in short: as §4

Sequence of Epidermal growth factor receptor (Homo sapiens) (P00533 whole entry): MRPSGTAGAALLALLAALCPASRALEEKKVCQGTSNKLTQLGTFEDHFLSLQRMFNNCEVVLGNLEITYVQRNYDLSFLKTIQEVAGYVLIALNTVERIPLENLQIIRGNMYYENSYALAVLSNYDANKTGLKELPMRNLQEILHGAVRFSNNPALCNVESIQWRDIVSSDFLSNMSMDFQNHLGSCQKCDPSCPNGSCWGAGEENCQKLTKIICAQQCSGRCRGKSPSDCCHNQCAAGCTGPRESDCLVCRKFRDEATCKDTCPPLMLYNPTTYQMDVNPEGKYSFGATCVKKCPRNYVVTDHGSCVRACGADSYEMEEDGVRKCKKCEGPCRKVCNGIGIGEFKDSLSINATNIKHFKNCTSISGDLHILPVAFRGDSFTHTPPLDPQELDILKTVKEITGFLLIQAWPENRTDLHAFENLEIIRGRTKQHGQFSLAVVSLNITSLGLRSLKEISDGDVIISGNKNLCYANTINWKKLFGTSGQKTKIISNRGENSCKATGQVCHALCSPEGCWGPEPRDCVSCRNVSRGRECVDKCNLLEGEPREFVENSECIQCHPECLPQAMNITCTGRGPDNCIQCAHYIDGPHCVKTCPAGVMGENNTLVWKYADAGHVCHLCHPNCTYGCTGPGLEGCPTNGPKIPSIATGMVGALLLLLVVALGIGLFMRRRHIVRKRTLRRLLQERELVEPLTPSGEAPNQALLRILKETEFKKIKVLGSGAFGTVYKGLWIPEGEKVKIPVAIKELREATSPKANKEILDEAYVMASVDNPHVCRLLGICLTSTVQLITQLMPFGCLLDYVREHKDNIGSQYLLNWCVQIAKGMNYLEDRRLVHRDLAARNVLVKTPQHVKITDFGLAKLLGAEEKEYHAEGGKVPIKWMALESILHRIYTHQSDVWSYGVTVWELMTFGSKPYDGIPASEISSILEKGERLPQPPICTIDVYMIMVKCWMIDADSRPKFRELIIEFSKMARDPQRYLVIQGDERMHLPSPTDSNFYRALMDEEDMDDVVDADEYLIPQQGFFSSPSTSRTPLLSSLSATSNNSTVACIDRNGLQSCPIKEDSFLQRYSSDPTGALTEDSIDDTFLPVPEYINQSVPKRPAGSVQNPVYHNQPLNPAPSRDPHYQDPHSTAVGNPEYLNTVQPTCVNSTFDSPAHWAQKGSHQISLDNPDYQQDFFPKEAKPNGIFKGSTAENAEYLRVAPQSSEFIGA

CCOc1cc(/C=N\Nc2nc3c(c(=O)n(C)c(=O)n3C)n2Cc2ccccc2)ccc1O
GI50 ([1]; read-out: GI50): 2.69 µM | GI50 ([1]; read-out: pGI50 (converted)): 2.69 µM | CC50 [2]: 446 µM | Activity [3]: 24% | inhibition [4]: 39% | growth inhibition (GI) [5]: Dose-dependent effect | GI50 ([5]; THP-1, 72 h): 36 µM | GI50 [6]: 9 µM | CC50 [7]: 446 µM | GI50 [8]: 54 µM | viability at 223.2 µM [9]: 73% | viability at 446 µM [10]: 61% | viability at 111.6 µM [11]: 82% | inhibition [12]: 33% | Activity [13]: 17% | Activity [14]: Active | CC50 [15]: 234 µM | Activity [16]: Active | Activity [17]: 12% | CC50 [18]: > 446 µM | CC50 [19]: 446 µM | Activity [20]: 6% | IC50 [21]: 8 µM | CC50 [22]: 440 µM | growth inhibition (GI) [23]: Dose-dependent effect | GI50 ([23]; U-937, 72 h): 46 µM
